IEC-6 tox: counter-screen for KLF5 inhibitors: cytotoxicity in IEC-6 cells | IEC-6 cytotoxicity, luminescence viability | inhibition, % at 5 µM | actives 0.78% (n = 290,000) | AID 1825; in the data active = inhibition above about 22%
b-catenin transl: modulators of beta-catenin nuclear translocation; HeLa beta-catenin nuclear translocation, immunofluorescence imaging; nuclear translocation activity, % at 5 µM; actives 0.3% (n = 190,000);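 active = nuclear translocation activity above 50% at 5 µM, with a well cell count of 50 or more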;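 note: per-cell ratio of nuclear to cytoplasmic median beta-catenin stain intensity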
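Assay system: human HeLa cells, native beta-catenin; doses: 5 µM primary, 0.02–20 µM confirmation; incubation: compound treatment 24 h, 37°C, 5% CO2; technique: fluorescence imaging of beta-catenin antibody stain plus DAPI; measure: % activation, nuclear-to-cytoplasmic median beta-catenin signal ratio per cell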
MT stabilizer: microtubule stabilization, imaging screen; HeLa tubulin immunostaining HCS, 24 h; share of cells brighter than vehicle mean+2SD; % tubulin-high responders, % at 10 µM; actives 0.83% (n = 200,000); AID 2205;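 active = plate Z-score above 3 for both tubulin-high and condensed-nucleus cell shares, with cell loss under 80%, at 10 µM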;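 note: anti alpha tubulin signal scored within the nucleus-defined area of each cell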
APP 5UTR inh: APP translation inhibition | SH-SY5Y APP 5'UTR-luciferase reporter, luminescence | inhibition, % at 2 µM | actives 0.82% (n = 190,000) | AID 1285;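 active = inhibition above a set limit, derived from the sample mean plus 3 SD, cut at about 45% in these data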
Ba/F3 V617F tox: lowers viability of Ba/F3 cells expressing EpoR and JAK2V617F; ATP luminescence; inhibition, % at 5.6 µM; actives 1.1% (n = 220,000); AID 1446;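 active = inhibition above the campaign mean plus 3 SD over all tested compounds, cut at about 24% in these data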;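 note: cytokine-independent growth of Ba/F3 cells driven by EpoR plus mutant JAK2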
BaF3 tox: parental Ba/F3 viability inhibition as JAK2V617F counter-screen. CellTiter-Glo ATP luminescence. inhibition, % at 5.6 µM. actives 1.1% (n = 220,000). AID 1486;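 active = inhibition above a per-campaign cutoff, the mean inhibition of all tested compounds plus 3 SD, cut at about 27% in these data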
A number is an active result; - = inactive; . = not tested or not shown. A selection: hits, their analogues and other compounds. The true share with any hit is near 2.2%.

SMILES	IEC-6 tox	b-catenin transl	MT stabilizer	APP 5UTR inh	Ba/F3 V617F tox	BaF3 tox
CN(C)c1cc(-c2cccc([N+](=O)[O-])c2)oc(=O)c1Cl	-	-	.	.	-	-
CC1(C)CC(=O)C2=C(C1)N(CC1CCCO1)C(=O)NC2(C(F)(F)F)C(F)(F)F (centres undefined)	-	-	-	-	-	38
Cc1sc2ncnc(NCC(C)(C)N3CCOCC3)c2c1C	-	-	-	-	-	36.7
O=C(N/N=C/c1ccc(O)cc1)c1cccc(C(F)(F)F)c1	-	-	-	-	-	-
O=C(/C=C/c1ccco1)NC(=S)Nc1cccc(-c2nc3ccccc3s2)c1	-	.	39	-	-	-
S=C(Nc1cccc(Cl)c1)N1CCN(Cc2ccccc2)CC1	-	-	-	-	-	-
CN(C)c1ccc(/C=C/c2cccc[n+]2[O-])cc1	-	-	.	.	-	-
CC(=O)Nc1ccc(/C=N/Nc2nc3ccccc3[nH]2)cc1	-	-	-	-	-	-
CC(C1CCN(Cc2cn(C)nc2-c2cccc(Cl)c2)CC1)N1CCOCC1 (centres undefined)	-	-	-	-	-	49
COc1ccc(OCc2cc(C(=O)NCc3nc(C)cs3)no2)c(Cl)c1	-	.	.	.	.	.
Cc1ccc(-c2c[n+](CC(=O)Nc3ccc(C)cc3C)c3n2CCC3)cc1	-	-	.	.	-	-
CCCCNc1nc(-c2ccccc2)c(C(=O)OCC)cc1C#N	-	.	35	-	-	-
COc1cccc(N2CCN(c3ncnc4c3[nH]c3ccc(F)cc34)CC2C)c1 (centres undefined)	35.8	-	25.8	-	62.5	52.8
CC1(C)CC(=NNC(=O)c2n[nH]c3c2CCC3)CC(C)(C)N1	-	-	-	82	-	-
CCN(CC)c1ccc(/C=N/Nc2nc(C)cc(=O)[nH]2)c(O)c1	-	-	-	85	-	-
COc1cccc(C2/C(=C(\O)c3ccc4c(c3)OCCO4)C(=O)C(=O)N2Cc2cccnc2)c1 (centres undefined)	-	.	.	.	.	.
O=C(NCc1csc(-c2ccccc2)n1)c1cc(F)cc2c1OCOC2	-	-	.	.	-	-
CCCN(CCC)CCNC(=O)C1CCN(Cc2nc(-c3ccc(Cl)cc3)oc2C)CC1	57.2	-	-	-	-	-
CN1c2ccccc2C(C)(C)C12CC(c1cccc(S(=O)(=O)N3CCCC3)c1)=NO2 (centres undefined)	-	-	-	-	-	-
CN=c1scc(-c2ccc(F)cc2)n1/N=C/c1ccc(O)c(O)c1	-	.	-	-	98	36
Cc1sc(NC(=O)CN(Cc2ccc(F)cc2)C(=O)C(C)(C)C)c(C(N)=O)c1C	-	-	-	-	-	-
Cc1sc2ncnc(NCc3ccccc3)c2c1C	-	-	-	-	-	35.0
Cc1ccc(NC(=O)C(=O)NCCCN2CCOCC2)c(C)c1	-	-	.	.	-	-
Cn1cc([N+](=O)[O-])c(C(=O)Nc2ccc(-c3nc4ccccc4[nH]3)cc2)n1	25	.	-	-	-	-
O=S(=O)(NC(=NCCc1ccc(Cl)cc1)c1ccccc1Cl)c1cccs1	-	-	-	-	-	-
SMILES	IEC-6 tox	b-catenin transl	MT stabilizer	APP 5UTR inh	Ba/F3 V617F tox	BaF3 tox
C=CCCC(=O)Nc1nc(C)c(-c2csc(Nc3cc(OC)ccc3OC)n2)s1	-	70	31	53	34	59
O=C(Nc1ccc(Oc2ccccc2)cc1)C1CC1	-	-	-	-	-	-
O=C(NC(=S)Nc1ccc2[nH]c(=O)[nH]c2c1)c1ccccc1[N+](=O)[O-]	-	.	.	.	.	.
O=C(/C=C/c1ccc([N+](=O)[O-])cc1)NNC(=O)C1CC1	-	-	-	-	44.3	49.8
COc1ccc(NC(=O)CN(c2c(C)cccc2C)S(C)(=O)=O)cc1	-	.	.	.	.	.
COc1ccc(/C=C/C(=O)NC(=S)NNC(=O)c2ccco2)cc1	-	-	33.3	-	-	-
CCc1ccccc1NC(=S)NN	-	-	.	92	-	-
COc1ccc(-n2c(SCC(C)=O)nc3sc(C)c(C)c3c2=O)cc1	-	.	.	.	.	.
O=C(N/N=C/c1ccccc1)c1n[nH]c2c1CCCC2	-	-	-	-	-	-
C#CC[N+](CC)(CC)CC#Cc1ccccc1	-	-	.	.	59.1	62.2
Nc1c(C(=O)Nc2cccc(F)c2)nnn1-c1ccc2c(c1)OCCO2	-	.	.	.	.	.
Oc1c(CN2CCCCC2)cc(COCc2ccccc2)c2cccnc12	-	-	-	85.1	88.6	98.9
O=[N+]([O-])c1ccc(O)c(C=Nc2cccc3ccccc23)c1	-	.	.	.	.	.
Cc1ccc(NC2=C(N3CCCCC3)C(=O)c3ccccc3C2=O)cc1	-	-	-	-	96	98
O=C(N/N=C/c1cccs1)c1n[nH]c2c1CCC2	-	-	25	-	-	-
N#CC1=C(SCC(=O)c2ccc(Br)cc2)NC2=C(C(=O)CCC2)C1c1ccco1 (centres undefined)	-	-	32	67	-	-
C=C(C)COc1ccc(-c2n[nH]c(C)c2Oc2ccccc2OC)c(O)c1	-	-	-	-	-	-
O=C1C(Nc2cccc(O)c2)=C(N2CCCCC2)C(=O)c2ccccc21	-	-	-	-	87	99
COc1cc(CNc2ccc(C)c(C)c2)cc(OC)c1OC	-	107	-	-	-	-
O=C(CNc1ccccc1)N/N=C/c1ccc([N+](=O)[O-])cc1	-	-	-	-	-	-
O=C(C[n+]1cc(-c2ccccc2)n2c1CCCCC2)c1ccc(Br)cc1	-	-	-	-	61	73
Cc1ccc(S(=O)(=O)N/N=C\c2ccccc2OCc2ccccc2)cc1	-	.	25	-	-	-
Cc1cccc(N2CCN(C(=O)N3CCOCC3)CC2)c1C	-	-	36	-	-	-
CC1CN(C(=O)C2(C)CC2(Br)Br)CC(C)O1 (centres undefined)	-	-	-	-	-	-
Fc1ccc(/C=N/n2cnn(Cc3ccccc3Cl)c2=S)cc1	-	-	-	62.4	-	-
SMILES	IEC-6 tox	b-catenin transl	MT stabilizer	APP 5UTR inh	Ba/F3 V617F tox	BaF3 tox
CC(C)(C)n1ncc2c(=O)n(CC(=O)NCc3ccco3)cnc21	-	-	-	-	-	-
Cc1onc(-c2ccccc2Cl)c1C(=O)N(C)C1CCCCC1	-	.	-	-	67.0	61.5
COc1ccc(C2NCCc3cc(OC)c(OC)cc32)cc1OC (centres undefined)	-	-	-	58.7	-	-
Oc1c(CN2CCN(c3ccccn3)CC2)cc(Cl)c2cccnc12	-	-	-	78.1	-	-
CN(C)CCOC(=O)C1(c2ccccc2)CCCC1	-	.	-	-	-	-
O=c1[nH]c(SCCOc2ccccc2F)nc2ccccc12	-	-	-	-	-	-
CC1=NN(c2nc(-c3ccc(C)cc3)cs2)C(=O)C1N=Nc1ccccc1O (centres undefined)	-	-	-	51.9	-	-
Cc1nc2c(nnn2Cc2ccccc2)c(=O)[nH]1	-	-	-	-	-	-
Cc1ccc(-c2nc(NC(=O)c3nn(C)cc3[N+](=O)[O-])sc2C)cc1C	-	-	-	96	92	85
